# Assay results reported in paper PMC2800230 (Nucleic Acids Research, 2009).
# Entries after “also recorded” stand apart in the source; their conditions may differ. The star is where a group is joined. Biotin = O=C1N[C@H]2[C@H](CS[C@H]2CCCCC(=O)*)N1; Ahx = NCCCCCC(=O)O
# T1: Recombinant full-length RAD51, cleaved from GST-RAD51 (human, UniProt Q06609 1-339)
# T1 sequence (looked up): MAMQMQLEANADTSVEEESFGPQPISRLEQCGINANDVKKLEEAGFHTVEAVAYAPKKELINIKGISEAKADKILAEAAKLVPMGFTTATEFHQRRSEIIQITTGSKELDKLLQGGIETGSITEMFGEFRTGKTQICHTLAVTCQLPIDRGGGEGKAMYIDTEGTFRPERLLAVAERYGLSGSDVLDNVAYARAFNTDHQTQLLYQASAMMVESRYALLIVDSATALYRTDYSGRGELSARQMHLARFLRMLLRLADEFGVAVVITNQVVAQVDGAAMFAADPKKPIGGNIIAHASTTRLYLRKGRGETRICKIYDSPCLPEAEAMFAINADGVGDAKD
# T2: Untagged recombinant RAD51 (human, UniProt Q06609 1-339)
# T2 sequence (looked up): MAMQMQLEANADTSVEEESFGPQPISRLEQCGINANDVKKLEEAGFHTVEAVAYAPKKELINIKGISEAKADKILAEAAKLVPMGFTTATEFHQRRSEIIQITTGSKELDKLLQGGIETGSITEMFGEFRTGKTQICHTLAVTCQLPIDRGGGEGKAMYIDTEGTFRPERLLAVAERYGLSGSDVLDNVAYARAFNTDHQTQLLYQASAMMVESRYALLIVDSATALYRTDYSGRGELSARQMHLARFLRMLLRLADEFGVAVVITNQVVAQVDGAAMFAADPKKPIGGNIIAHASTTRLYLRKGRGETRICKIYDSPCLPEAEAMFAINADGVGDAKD
# T3: RAD51 (WT) (Homo sapiens, UniProt Q06609 1-339)
# T3 chain: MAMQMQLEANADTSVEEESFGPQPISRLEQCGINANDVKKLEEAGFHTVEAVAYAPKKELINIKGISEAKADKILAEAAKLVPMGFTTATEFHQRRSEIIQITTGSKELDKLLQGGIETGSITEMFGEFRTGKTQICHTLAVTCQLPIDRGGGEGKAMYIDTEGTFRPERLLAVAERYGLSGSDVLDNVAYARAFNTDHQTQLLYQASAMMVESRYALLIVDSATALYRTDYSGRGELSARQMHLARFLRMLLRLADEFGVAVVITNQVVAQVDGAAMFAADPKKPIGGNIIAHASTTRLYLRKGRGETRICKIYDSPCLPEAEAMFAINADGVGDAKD
# Assays:
# RAD51 = conditions: in contrast to BRC4; ref [20],[21],[39]; cited from earlier work
# RAD51-dsDNA filament = experiment: EMSA of RAD51 nucleoprotein filament formation on dsDNA; assay type: biochemical, human; conditions: RAD51 2 µM, result in words
# How it was run: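 Untagged RAD51 (2 µM) was pre-incubated with BRC peptides at stated µM concentrations for 10 min on ice. Complexes were resolved on 0.5% agarose in TAE (50 mA, 4 h, 4°C) and phosphorimaged.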
# mCherry-RAD51^WT = experiment: Bio-BRC4 pull-down from DT40 whole-cell extract: mCherry-RAD51^WT; assay type: binding, human; conditions: lysates of untreated DT40 cells; streptavidin magnetic beads; western blot
# How it was run: (§1)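 Lysates from untreated Rad51−/− DT40 cells (no doxycycline) expressing mCherry-tagged wild-type or mutant human RAD51 alongside wild-type HsRAD51Tet off were incubated with BRC4 peptide. The peptide carried an N-terminal biotin on a 6-aminohexanoic acid spacer and a C-terminal amide, was HPLC-purified to 95%, and was bound to streptavidin-coated magnetic beads. Captured RAD51 species were detected by SDS–PAGE and immunoblotting.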
# [1] = tested on: mCherry-RAD51 RAD51^LL-EE; experiment: Bio-BRC4 pull-down from DT40 whole-cell extract: mCherry-RAD51^LL-EE; assay type: binding, human; conditions: lysates of untreated DT40 cells also expressing HsRAD51^Tet off; western blot
# How it was run: as §1
# [2] = tested on: mCherry-RAD51 RAD51^LLRR-EEAA; experiment: Bio-BRC4 pull-down from DT40 whole-cell extract: mCherry-RAD51^LLRR-EEAA; assay type: binding, human; conditions: lysates of untreated DT40 cells also expressing HsRAD51^Tet off; western blot
# How it was run: as §1
# BRC4–RAD51 interaction = assay type: binding, human; conditions: competitive ELISA; comparison in words
# How it was run: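 Solid-phase BRC4 peptide was bound by recombinant full-length human RAD51 in solution. The RAD51 was thrombin-cleaved overnight at 22°C from GST-RAD51 expressed in E. coli BL21, then dialysed into PBS. Wild-type or mutant biotinylated BRC peptides were added as soluble competitors. Absorbance is given as mean percentage (SEM) of triplicates, normalised to the positive control without soluble inhibitor.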
# [3] = biological target: T1, Recombinant full-length RAD51, cleaved …; experiment: ELISA
# [4] = biological target: T2, Untagged recombinant RAD51; experiment: native gel or EMSA
# RAD51 (WT) = biological target: T3, RAD51 (WT); experiment: streptavidin-bead pull-down
# RAD51 R250A = RAD51 R250A (Homo sapiens, UniProt Q06609 1-339, R250A); experiment: streptavidin-bead pull-down
molecule,measurement,setting,value
IENSALAFYTSCSRKTSVSQTSLLEAKKWLREGIF [BRC5],affinity for RAD51 among the human BRC repeats,RAD51,lowest affinity
KEPTLLGFHTASGKKVKIAKESLDKVKNLFDEKEQ [BRC4],inhibition of complex (filament) formation at higher concentrations,RAD51-dsDNA filament,filament formation is prevented
same,pull-down of mCherry-RAD51^WT by Bio-BRC4,mCherry-RAD51^WT,can also be pulled-down by Bio-BRC4
same,pull-down of mCherry-RAD51^LL-EE by Bio-BRC4,[1],defective in binding to Bio-BRC4
same,pull-down of mCherry-RAD51^LLRR-EEAA by Bio-BRC4,[2],defective in binding to Bio-BRC4
KEPTLLGFHTASGKKVKVSQTSLLEAKKWLREGIF [BRC^45],potency at competing the BRC4–RAD51 interaction relative to another peptide,BRC4–RAD51 interaction,more potent than BRC4
same,inhibition of complex (filament) formation at higher concentrations,RAD51-dsDNA filament,inhibits complex formation when present in higher amounts
same,permissive (super-shift) and inhibitory behaviours in the EMSA,RAD51-dsDNA filament,exhibits both behaviours; also recorded: Concentration dependent super-shift and subsequent inhibition of filament formation
{Biotin-Ahx}-KEPTLLGFHTASGKKVKVSQTSLLEAKKWLREGIF-NH2 (SMILES CC[C@H](C)[C@H](NC(=O)CNC(=O)[C@H](CCC(=O)O)NC(=O)[C@H](CCCNC(=N)N)NC(=O)[C@H](CC(C)C)NC(=O)[C@H](Cc1c[nH]c2ccccc12)NC(=O)[C@H](CCCCN)NC(=O)[C@H](CCCCN)NC(=O)[C@H](C)NC(=O)[C@H](CCC(=O)O)NC(=O)[C@H](CC(C)C)NC(=O)[C@H](CC(C)C)NC(=O)[C@H](CO)NC(=O)[C@@H](NC(=O)[C@H](CCC(N)=O)NC(=O)[C@H](CO)NC(=O)[C@@H](NC(=O)[C@H](CCCCN)NC(=O)[C@@H](NC(=O)[C@H](CCCCN)NC(=O)[C@H](CCCCN)NC(=O)CNC(=O)[C@H](CO)NC(=O)[C@H](C)NC(=O)[C@@H](NC(=O)[C@H](Cc1c[nH]cn1)NC(=O)[C@H](Cc1ccccc1)NC(=O)CNC(=O)[C@H](CC(C)C)NC(=O)[C@H](CC(C)C)NC(=O)[C@@H](NC(=O)[C@@H]1CCCN1C(=O)[C@H](CCC(=O)O)NC(=O)[C@H](CCCCN)NC(=O)CCCCCNC(=O)CCCC[C@@H]1SC[C@@H]2NC(=O)N[C@@H]21)[C@@H](C)O)[C@@H](C)O)C(C)C)C(C)C)[C@@H](C)O)C(=O)N[C@@H](Cc1ccccc1)C(N)=O) [BRC^45 chimaeric peptide (N-terminal 17 residues of BRC4 and C-terminal 18 residues of BRC5)],binding result,[3],binds
same,binding result,[4],binds
"KEPTLLGFHTASGKKVKIAKESLDKVKNLFDEKEQ (N-terminal biotin attached through a 6-aminohexanoic acid spacer; C-terminal amide) [BRC4 peptide (human BRCA2 BRC repeat 4, 35-mer)]",binding result,[3],binds
60-mer ssDNA (ssDNA) DNA: TACTGCCATTCTGTATCGCTTATCGAGTAGTTACCTGCCTAGCATTGCCACTCATAGCCT,binding result,RAD51 (WT),binds
same,binding result,RAD51 R250A,binds
60-mer dsDNA (dsDNA) DNA 1: TACTGCCATTCTGTATCGCTTATCGAGTAGTTACCTGCCTAGCATTGCCACTCATAGCCT DNA 2: AGGCTATGAGTGGCAATGCTAGGCAGGTAACTACTCGATAAGCGATACAGAATGGCAGTA,binding result,RAD51 (WT),binds
same,binding result,RAD51 R250A,binds
